Measured values as given in paper PMC12139872 (bioRxiv, 2025).

Experiments:
MOLM-13 = assay: Cytotoxicity of antioxidants; assay type: cell-based; conditions: 72-hour treatment
Procedure, shortened: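 Each antioxidant (GSH, GSSG, tocopherol, ascorbate) was dissolved in sterile water and applied alone to MOLM-13 cells.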

[1] = target: T1, human glutathione reductase (GSR) (Homo sapiens, UniProt P00390); assay: Differential scanning fluorometry; assay type: binding; conditions: 5 μM GSR, 20 μM compound
T1 sequence (P00390 44-522): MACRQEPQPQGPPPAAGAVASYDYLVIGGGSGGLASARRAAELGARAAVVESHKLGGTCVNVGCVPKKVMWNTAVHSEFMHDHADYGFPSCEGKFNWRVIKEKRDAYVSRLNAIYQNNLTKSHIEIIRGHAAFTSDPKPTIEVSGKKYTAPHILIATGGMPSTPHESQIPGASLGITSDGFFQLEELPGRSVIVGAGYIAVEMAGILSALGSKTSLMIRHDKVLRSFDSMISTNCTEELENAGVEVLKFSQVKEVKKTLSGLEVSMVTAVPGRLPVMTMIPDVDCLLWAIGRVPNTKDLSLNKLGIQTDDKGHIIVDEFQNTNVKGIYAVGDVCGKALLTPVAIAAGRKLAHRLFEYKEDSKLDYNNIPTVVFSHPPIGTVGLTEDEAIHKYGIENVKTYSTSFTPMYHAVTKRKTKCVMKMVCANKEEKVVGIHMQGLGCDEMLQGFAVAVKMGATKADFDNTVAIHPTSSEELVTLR
Procedure, shortened: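 Human GSR (5 µM final), compound (20 µM final) and 5X SYPRO Orange were combined in 20 mM HEPES pH 7.4, 100 mM NaCl, 1% DMSO. Controls: no protein, compound fluorescence, plate autofluorescence, plus 2-AAPA as positive control. Plates were heated from 25 to 95 °C at 1-min steps with FRET-channel readout. Tm was taken from the dRFU derivative, and significance was tested by Student's t-test.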

Row | Compound | concentrations at which antioxidant is toxic to MOLM-13 (MOLM-13) | toxicity of exogenously supplemented antioxidant to MOLM-13 (in words) (MOLM-13) | other results
1 | O=C1O[C@H]([C@@H](O)CO)C(O)=C1O [ascorbate] | > 15.63 µM | – | –
2 | N[C@@H](CCC(=O)N[C@@H](CS)C(=O)NCC(=O)O)C(=O)O [GSH, reduced glutathione] | – | not toxic | –
3 | Cc1c(C)c2c(c(C)c1O)CC[C@@](C)(CCC[C@H](C)CCC[C@H](C)CCCC(C)C)O2 [tocopherol] | higher than 62.5 μM | – | –
4 | CC(=O)NC(CSC(=S)Nc1ccc(NC(=S)SCC(NC(C)=O)C(=O)O)cc1)C(=O)O (centres unmarked) [Compound 2-AAPA, 2-AAPA] | – | – | change in melting temperature (Tm) of GSR [1]: significantly changed the melting temperature
5 | oxidized glutathione [GSSG] | – | not toxic | –
